# Measured values taken from ChEMBL document CHEMBL5058577, “EUbOPEN Chemogenomics Library 2 (Multiplex)” (2022).
# System: U2OS
# Assay: Multiplex assay against U2OS
# Format: toxicity, cell-based
# Conditions: human
# Procedure, shortened: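 On a CQ1 microscope at 37°C and 5% CO2, live cells were imaged after compound addition. They had been stained at seeding with Hoechst33342, BioTracker Green Microtubule Cytoskeleton Dye, MitoTracker Red and Annexin V Alexa Fluor 680. CellPathfinder machine-learning gating assigned cells to Hoechst high-intensity objects or normal cells, normal cells to healthy, pyknosed or fragmented nuclei, and pyknosed cells to mitotic or apoptotic. Tubulin, mitochondrial-mass and membrane-permeability phenotypes are per cents of healthy-nucleus cells.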
# [1] = 12 h, 1 µM, compound concentration 1 uM, replicate 1
# [2] = 12 h, 1 µM, compound concentration 1 uM, replicate 2
# [3] = 12 h, 10 µM, compound concentration 10 uM, replicate 1
# [4] = 12 h, 10 µM, compound concentration 10 uM, replicate 2
# [5] = 24 h, 1 µM, compound concentration 1 uM, replicate 1
# [6] = 24 h, 1 µM, compound concentration 1 uM, replicate 2
# [7] = 24 h, 10 µM, compound concentration 10 uM, replicate 1
# [8] = 24 h, 10 µM, compound concentration 10 uM, replicate 2
# [9] = 48 h, 1 µM, compound concentration 1 uM, replicate 1
# [10] = 48 h, 1 µM, compound concentration 1 uM, replicate 2
# [11] = 48 h, 10 µM, compound concentration 10 uM, replicate 1
# [12] = 48 h, 10 µM, compound concentration 10 uM, replicate 2
compound,measurement,setting,value
Cc1cccc(NC(=O)CN2CCC(c3ccccn3)CC2)c1.Cl.Cl,Population Apoptotic (%),[1],90%
same,Population Fragmented Nuclei (%),[1],27%
same,Population Healthy Nuclei (%),[1],67%
same,Population Hoechst High Intensity Objects (%),[1],1%
same,Population Membrane Permeable-Phenotype (%),[1],5%
same,Population Mitochondria Different-Phenotype (%),[1],2%
same,Population Mitotic Cells (%),[1],9%
same,Population Normal (%),[1],98%
same,Population Pyknosed Nuclei (%),[1],5%
same,Population Tubulin-Different-Phenotype (%),[1],3%
same,Total Cell Count,[1],208
same,Population Apoptotic (%),[2],57%
same,Population Fragmented Nuclei (%),[2],17%
same,Population Healthy Nuclei (%),[2],76%
same,Population Hoechst High Intensity Objects (%),[2],0%
same,Population Membrane Permeable-Phenotype (%),[2],4%
same,Population Mitotic Cells (%),[2],42%
same,Population Normal (%),[2],99%
same,Population Pyknosed Nuclei (%),[2],6%
same,Total Cell Count,[2],111
same,Population Apoptotic (%),[3],72%
same,Population Fragmented Nuclei (%),[3],34%
same,Population Healthy Nuclei (%),[3],55%
same,Population Hoechst High Intensity Objects (%),[3],2%
same,Population Membrane Permeable-Phenotype (%),[3],8%
same,Population Mitochondria Different-Phenotype (%),[3],6%
same,Population Mitotic Cells (%),[3],27%
same,Population Normal (%),[3],97%
same,Population Pyknosed Nuclei (%),[3],10%
same,Population Tubulin-Different-Phenotype (%),[3],3%
same,Total Cell Count,[3],216
same,Population Apoptotic (%),[4],66%
same,Population Fragmented Nuclei (%),[4],21%
same,Population Healthy Nuclei (%),[4],70%
same,Population Hoechst High Intensity Objects (%),[4],1%
same,Population Membrane Permeable-Phenotype (%),[4],12%
same,Population Mitochondria Different-Phenotype (%),[4],7%
same,Population Mitotic Cells (%),[4],33%
same,Population Normal (%),[4],98%
same,Population Pyknosed Nuclei (%),[4],8%
same,Population Tubulin-Different-Phenotype (%),[4],9%
same,Total Cell Count,[4],111
same,Population Apoptotic (%),[5],76%
same,Population Fragmented Nuclei (%),[5],22%
same,Population Healthy Nuclei (%),[5],70%
same,Population Hoechst High Intensity Objects (%),[5],3%
same,Population Membrane Permeable-Phenotype (%),[5],5%
same,Population Mitochondria Different-Phenotype (%),[5],3%
same,Population Mitotic Cells (%),[5],23%
same,Population Normal (%),[5],96%
same,Population Pyknosed Nuclei (%),[5],7%
same,Population Tubulin-Different-Phenotype (%),[5],3%
same,Total Cell Count,[5],249
same,Population Apoptotic (%),[6],73%
same,Population Fragmented Nuclei (%),[6],21%
same,Population Healthy Nuclei (%),[6],67%
same,Population Hoechst High Intensity Objects (%),[6],0%
same,Population Membrane Permeable-Phenotype (%),[6],7%
same,Population Mitochondria Different-Phenotype (%),[6],4%
same,Population Mitotic Cells (%),[6],26%
same,Population Normal (%),[6],99%
same,Population Pyknosed Nuclei (%),[6],11%
same,Population Tubulin-Different-Phenotype (%),[6],5%
same,Total Cell Count,[6],135
same,Population Apoptotic (%),[7],85%
same,Population Fragmented Nuclei (%),[7],32%
same,Population Healthy Nuclei (%),[7],55%
same,Population Hoechst High Intensity Objects (%),[7],3%
same,Population Membrane Permeable-Phenotype (%),[7],6%
same,Population Mitochondria Different-Phenotype (%),[7],3%
same,Population Mitotic Cells (%),[7],14%
same,Population Normal (%),[7],96%
same,Population Pyknosed Nuclei (%),[7],11%
same,Population Tubulin-Different-Phenotype (%),[7],2%
same,Total Cell Count,[7],243
same,Population Apoptotic (%),[8],75%
same,Population Fragmented Nuclei (%),[8],20%
same,Population Healthy Nuclei (%),[8],73%
same,Population Hoechst High Intensity Objects (%),[8],2%
same,Population Membrane Permeable-Phenotype (%),[8],17%
same,Population Mitochondria Different-Phenotype (%),[8],5%
same,Population Mitotic Cells (%),[8],25%
same,Population Normal (%),[8],97%
same,Population Pyknosed Nuclei (%),[8],6%
same,Population Tubulin-Different-Phenotype (%),[8],10%
same,Total Cell Count,[8],131
same,Population Apoptotic (%),[9],82%
same,Population Fragmented Nuclei (%),[9],18%
same,Population Healthy Nuclei (%),[9],72%
same,Population Hoechst High Intensity Objects (%),[9],2%
same,Population Membrane Permeable-Phenotype (%),[9],6%
same,Population Mitochondria Different-Phenotype (%),[9],3%
same,Population Mitotic Cells (%),[9],17%
same,Population Normal (%),[9],97%
same,Population Pyknosed Nuclei (%),[9],8%
same,Population Tubulin-Different-Phenotype (%),[9],3%
same,Total Cell Count,[9],341
same,Population Apoptotic (%),[10],94%
same,Population Fragmented Nuclei (%),[10],17%
same,Population Hoechst High Intensity Objects (%),[10],3%
same,Population Membrane Permeable-Phenotype (%),[10],2%
same,Population Mitotic Cells (%),[10],5%
same,Population Normal (%),[10],96%
same,Population Pyknosed Nuclei (%),[10],10%
same,Population Tubulin-Different-Phenotype (%),[10],2%
same,Total Cell Count,[10],182
same,Population Apoptotic (%),[11],96%
same,Population Fragmented Nuclei (%),[11],29%
same,Population Healthy Nuclei (%),[11],60%
same,Population Hoechst High Intensity Objects (%),[11],3%
same,Population Membrane Permeable-Phenotype (%),[11],6%
same,Population Mitochondria Different-Phenotype (%),[11],6%
same,Population Mitotic Cells (%),[11],3%
same,Population Normal (%),[11],96%
same,Population Pyknosed Nuclei (%),[11],9%
same,Population Tubulin-Different-Phenotype (%),[11],3%
same,Total Cell Count,[11],303
same,Population Apoptotic (%),[12],83%
same,Population Fragmented Nuclei (%),[12],19%
same,Population Healthy Nuclei (%),[12],74%
same,Population Membrane Permeable-Phenotype (%),[12],10%
same,Population Mitochondria Different-Phenotype (%),[12],4%
same,Population Mitotic Cells (%),[12],16%
same,Population Pyknosed Nuclei (%),[12],6%
same,Population Tubulin-Different-Phenotype (%),[12],4%
same,Total Cell Count,[12],198
